Paper PMC4356685 (International Journal of Nanomedicine, 2015)

What was measured:
4T1 murine breast tumors = assay: In vivo anticancer efficacy; settings: 4T1 tumor-bearing BALB/c mice, PTX 10 mg/kg i.v. at days 10, 13, 16, 19
Method in brief: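 Female BALB/c mice (4–6 weeks old) were inoculated subcutaneously in the left back, under anesthesia, with ~5×10^5 4T1 cells in PBS. Dosing began at a tumor volume of about 50–100 mm3: 10 mg/kg drug-equivalent by tail-vein injection on days 10, 13, 16 and 19 after inoculation, with a normal-saline control. Tumors (V = L×W²/2) and body weight were measured every 2 days until day 23. Survival was followed until death from tumor growth or treatment.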

[1] = Toxicity in tumor-bearing mice; assay type: in vivo; settings: PTX 10 mg/kg i.v. in 4T1 tumor-bearing BALB/c mice
4T1 cells = assay: In vitro cytotoxicity, WST-8 assay; assay type: cell-based, mouse; settings: 48 hours, WST-8, n=5
[2] = Pharmacokinetic studies in rats; assay type: in vivo, Sprague Dawley (SD) rats
Method in brief: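 Female SD rats (200±20 g), three per group, received a single tail-vein injection in 0.9% saline (10 mg/kg drug-equivalent). Retro-orbital blood was taken at 5, 15 and 30 min and at 1, 1.5, 2, 4, 7, 10 and 24 h into heparinized tubes. Plasma was stored at −20°C, extracted, redissolved in acetonitrile, filtered and quantified by HPLC against spiked-plasma standard curves. Parameters came from a two-compartment model fit.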

[3] = Sprague-Dawley, rat, plasma, iv, 10 mg/kg
[4] = rats, i.v. tail vein, 10 mg/kg of PTX, two-compartment model

## CC(=O)O[C@H]1C(=O)[C@@]2(C)[C@H]([C@H](OC(=O)c3ccccc3)[C@]3(O)C[C@H](OC(=O)[C@H](O)[C@@H](NC(=O)c4ccccc4)c4ccccc4)C(C)=C1C3(C)C)[C@]1(OC(C)=O)CO[C@@H]1C[C@@H]2O [Free PTX, paclitaxel]
4T1 murine breast tumors
  median survival time: 31 days
4T1 murine breast tumors; n=8
  tumor inhibition rate: 32.5%
[1]
  acute toxicity / deaths after intravenous injection: some deaths were observed a few minutes after the injection
4T1 cells
  cytotoxicity (cell viability) compared with other formulations: stronger inhibition effects compared to the PEGylated nanoparticles
[2]; [3]
  AUC(0-inf): 49200 ± 16900 ng·h/mL
  AUC(0-t): 46600 ± 16800 ng·h/mL
  clearance: 8.5 mL/min/kg
  k el: 0.000511 s⁻¹
[2]; [4]
  K12 (transfer rate constant from central to periphery compartment): 0.45 ± 0.33 h⁻¹
  K21 (transfer rate constant from periphery to central compartment): 0.55 ± 0.24 h⁻¹
  V1 (volume of central compartment): 0.28 ± 0.02 L/kg
  V2 (volume of periphery compartment): 0.21 ± 0.12 L/kg
